According to publication PMC10041147 (RSC Advances, 2023):

What was measured:
LecA = conditions: n.b. = no binding, no reference given; cited from earlier work
ConA = conditions: read-out: Reported Kd; cited from earlier work
[1] = target: T1, Pseudomonas aeruginosa lectin LecA (Pseudomonas aeruginosa, UniProt Q05097); assay: Electrochemical; conditions: LecA sensor, n.b. = no binding; for K d from CV: cyclic voltammetry; for K d from DPV: differential pulse voltammetry
T1 sequence (Q05097 1-122): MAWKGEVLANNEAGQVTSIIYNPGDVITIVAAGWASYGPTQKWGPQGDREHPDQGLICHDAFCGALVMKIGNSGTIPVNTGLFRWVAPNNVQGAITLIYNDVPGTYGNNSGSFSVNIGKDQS
In short: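 P. aeruginosa LecA (commercial, ≥70%) coupled at 10 μM for 1 h to an EDC/NHS-activated MUA/DTT layer on a gold nanoparticle–graphene screen-printed electrode, then blocked 30 min with 1% BSA. Sugars titrated in 10 mM PBS with 1 mM CaCl2 and 1 mM MnCl2. Read in 25 mM [Fe(CN)6]3−/4− with 0.2 M KCl at 25 °C. CV: −0.2 to 0.8 V, 0.05 V s−1. DPV: −0.2 to 0.5 V. Reduction-peak Δip fitted to a one-site model.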

Compound | Reported Kd (LecA) | Kd (ConA) [µM] | K d from CV [1] | K d from DPV [1]
mannan [mannan (4)] | n.b. | 3 | n.b. | n.b.
OC[C@H]1OC(O)[C@@H](O)[C@@H](O)[C@@H]1O (some centres unmarked) [mannose (3), mannose] | n.b. | 57 | n.b. | n.b.
